# Screening results from PubChem BioAssay.
# A selection: hits, their analogues and other compounds. The true share with any hit is near 2%.
# FLuc inhib CS: inhibits firefly luciferase, flagging false hits in luciferase inhibition screens | P08659 | ATPLite firefly luciferase biochemical luminescence, 10 min | inhibition, % at 10 µM | 200,000 compounds, 1.5% hits | AID 1006;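 active = inhibition above about 50% when tested at 10 µM, limit read from the data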
# Target sequence (P08659 whole entry, looked up): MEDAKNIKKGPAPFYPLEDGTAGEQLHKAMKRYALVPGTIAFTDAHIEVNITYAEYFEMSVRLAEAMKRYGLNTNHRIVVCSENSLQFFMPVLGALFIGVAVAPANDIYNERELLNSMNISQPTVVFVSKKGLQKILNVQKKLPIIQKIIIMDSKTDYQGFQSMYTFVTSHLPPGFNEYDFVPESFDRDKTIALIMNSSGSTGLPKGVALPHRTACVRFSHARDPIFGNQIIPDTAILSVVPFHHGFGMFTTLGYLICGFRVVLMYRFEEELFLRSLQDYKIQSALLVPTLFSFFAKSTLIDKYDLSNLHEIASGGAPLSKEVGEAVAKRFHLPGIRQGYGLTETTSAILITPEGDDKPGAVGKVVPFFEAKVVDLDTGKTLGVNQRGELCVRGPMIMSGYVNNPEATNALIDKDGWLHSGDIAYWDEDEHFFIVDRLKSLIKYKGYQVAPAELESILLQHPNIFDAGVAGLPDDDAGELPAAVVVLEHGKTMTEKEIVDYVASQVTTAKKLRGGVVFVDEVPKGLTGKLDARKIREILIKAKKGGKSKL
# PPC-1+TRAIL kill: PPC-1 cancer cell killing with TRAIL present; 220,000 compounds, 0.41% hits; PPC-1 cells + TRAIL, ATPLite viability luminescence; cell killing (% activity), % at 4 µM or 5 µM;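 active = cell killing above 50% in the first pass at 4 µM, then a duplicate retest at 5 µM averaging 50% or more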;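 note: plate controls were cells with TRAIL plus DMSO for no effect and medium-only wells lacking cells for full effect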
# HSP90 refold inh: HSP90 refolding inhibition in rabbit reticulocyte lysate | inhibition, % at 5.6 µM | luciferase refolding luminescence, 3 h | AID 1789 | 290,000 compounds, 0.91% hits;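 active = inhibition above the screen-wide mean plus 3 SD, computed separately per campaign, cut at about 16% in these data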;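 note: 0% = DMSO wells and 100% = 60 µM geldanamycin wells; inhibitors lower the luminescence because luciferase stays unfolded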
# FLuc stim CS: affects firefly luciferase, flagging false hits in luciferase stimulation screens; ATPlite luciferase biochemical, luminescence, 10 min; 0 = ATP-free wells, 1 = DMSO control; P08659; activation factor at 10 µM; 200,000 tested, under 10 active;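 active = luciferase activation factor, scaled between plate controls, of at least 2 with compound at 10 µM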
#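 Material: Luciferase/luciferin reagent mix; Doses: test compounds dosed from 2 mM stocks in 100% DMSO; Schedule: 10 min incubation after luciferase reagent addition, room temperature; Measured by: luminescence from luciferase reaction; Read-out: luminescence gain marking luciferase activators.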
# TRAIL sens C8: sensitizes caspase-8 expressing cells to TRAIL; NB7+C8 cells + TRAIL, ATPlite viability luminescence; inhibition (viability loss, TRAIL sensitization), % at 10 µM; 360,000 compounds, 1% hits; AID 624354;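 active = compounds causing at least 50% loss of cell viability in the single-dose screen, relative to plate controls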
# Active calls of the source: *; x = no result shown.
SMILES,FLuc inhib CS,PPC-1+TRAIL kill,HSP90 refold inh,FLuc stim CS,TRAIL sens C8
CCOC(=O)[C@]12CCCC=C1N(Cc1ccc3c(c1)OCO3)C(=O)[C@H](CC(=O)NCCC(C)C)C2,x,x,x,x,-1
CCN1C(=O)/C(=C/C2=Cc3ccccc3OC2C)SC1=S (stereo not drawn),x,5,4,x,10
CCn1c(C)nc2cc(NC(=O)Nc3cccc(C(C)=O)c3)ccc21,x,x,2,x,56*
Cc1ccc(-c2nc(-c3ccncc3)no2)cc1Cl,x,x,1,x,1
COc1cccc(-c2[nH]nc3c2C(c2ccsc2)C(C#N)=C(N)O3)c1 (stereo not drawn),-9,16,16*,1.1,-21
COc1cccc(/C=C2/Sc3ccc(C(=O)NCCN4CCCCCC4)cc3NC2=O)c1,x,x,1,x,75*
C=CCc1c(C)nc(-c2ccccc2)nc1N/N=C/c1ccncc1,53*,25,0,0.5,20
Cc1cc(=O)[nH]c(N/N=C/c2ccccc2C(F)(F)F)n1,0,18,8,1,2
Cc1cccc(C)c1NC(=O)C(CCc1ccccc1)n1c(=O)c(-c2ccccc2)nc2ccccc21 (stereo not drawn),x,x,x,x,6
CN=c1scc(C)n1/N=C/c1ccc(O)cc1,54*,41,5,0.5,39
Cc1cc(C(=O)CSc2nn(-c3ccccc3)c(=S)s2)c(C)n1Cc1ccco1,-2,10,1,1,-7
CC(C)c1ccc(/C=C/C(=O)Nc2nncs2)cc1,59*,29,4,0.4,74*
COc1ccccc1-c1nnc(-c2ccc(N3CCOCC3)cc2)o1,28,14,3,0.7,1
CCCNC(=O)C1(C)CCN(C(=O)c2ccc3sccc3c2)C1 (stereo not drawn),x,x,x,x,-15
O=C(Nc1nnc(-c2ccc(Br)cc2)o1)c1ccco1,x,x,x,x,54*
COc1ccc(C(=O)N2CCCC(C(=O)N3CCN(c4ccccc4)CC3)C2)cc1 (stereo not drawn),x,22,0,x,-17
Cc1cccc(Nc2nc3c(s2)CCCC3)c1,12,-11,-8,0.9,4
CN(C)c1ccc(N=Nc2ccccc2C(=O)OCC(=O)N(C)C2CCCCC2)cc1,68*,27,-1,0.3,5
C/C(=N\NC(=O)c1ccc2c(c1)OCO2)c1ccco1,82*,37,-1,0.2,52*
O=C(COc1ccc(/C=N/NC(=O)c2cc3ccccc3o2)cc1Cl)Nc1ccccc1,1,25,-2,1,93*
CN(C)CCCN(C(=O)c1ccc(C(=O)c2ccccc2)cc1)c1nc2cc3c(cc2s1)OCO3,x,x,5,x,53*
O=C(CN(Cc1ccc(Cl)cc1)C(=O)CNS(=O)(=O)c1ccc(F)cc1)NCC1CCCO1 (stereo not drawn),x,x,1,x,-18
N/C(=N\OC(=O)c1ccccc1)c1ccncc1,66*,24,2,0.3,2
CCCOC(=O)c1ccc(-c2ccc(C=O)o2)cc1,10,50*,36*,0.9,9
O=C(Nc1nnc(-c2ccco2)s1)c1ccccc1,48,13,14,0.5,29
SMILES,FLuc inhib CS,PPC-1+TRAIL kill,HSP90 refold inh,FLuc stim CS,TRAIL sens C8
Cc1ccc(/C=C2\CCC(C3CCCC3)C2=O)cc1 (stereo not drawn),57*,33,-5,0.4,6
Fc1ccc(-c2nc(-c3cnccn3)no2)c(Cl)c1,x,49,5,x,60*
CN1CCN(c2ccc(-c3cccc(NC(=O)COc4ccc(Cl)cc4)c3)nn2)CC1,x,x,x,x,62*
Cc1ccc(S(=O)(=O)CCC(=O)Oc2ccc(-c3nnco3)cc2)cc1,x,x,x,x,8
CN(CCc1ccccn1)C(=O)CCC1CCCN(C(=O)c2ccc3c(c2)OCCO3)C1 (stereo not drawn),-4,10,-6,1,-2
Cn1cccc1C(=O)C(=O)Nc1ccccc1,52*,22,3,0.5,32
O=C(O)c1ccc(NC(=S)NC(=O)c2ccc(-c3ccccc3)cc2)cc1,29,8,-1,0.7,11
c1ccc(CSc2ccc(-c3cccs3)nn2)nc1,34,22,-5,0.7,13
CCOC(=O)c1ccc(NC(=O)/C=C/c2cccs2)cc1,10,14,4,0.9,9
C/C(=N\OCC(=O)Nc1ccccc1C(=O)O)c1cccs1,21,11,-4,0.8,2
CCc1ccc(/C=C2\SC(=S)N(CCCC(=O)N(CCO)c3ccccc3)C2=O)cc1,x,x,x,x,92*
CSCCC(c1nnnn1C1CCCC1)N1CCN(C/C=C/c2ccccc2)CC1 (stereo not drawn),x,x,x,x,5
CN1CCN(c2ncnc3c2ncn3[C@H]2CN(Cc3ccc(F)cc3)C[C@@H](CO)O2)CC1,x,x,x,x,1
COc1ccccc1-c1nnc(-c2ccc(C)cc2)o1,x,x,x,x,53*
Cc1ccc(C(=O)O/N=C(\N)c2nonc2N)cc1,84*,-7,-1,0.2,-4
Nc1ccc2oc(-c3ccccn3)nc2c1,58*,34,1,0.4,31
Fc1ccccc1CSc1ccc(-c2ccco2)nn1,78*,16,-2,0.2,40
Oc1ccc(O)c(C=NNC(=S)NC2CC3CC2C2C=CCC32)c1 (stereo not drawn),x,x,x,x,28
COc1ccc(N2c3ccccc3CN(Cc3ccccc3)CC2Cc2cc(OC)c(OC)c(OC)c2)cc1 (stereo not drawn),x,x,x,x,14
N/C(=N\OC(=O)COc1ccc(Cl)cc1Cl)c1ccccn1,50,41,13,0.5,54*
CN(C)Cc1c[nH]c2nc[nH]c(=O)c12,x,x,x,x,-15
COCCN1C[C@@H](CO)O[C@@H](n2cnc3c(NCC(C)C)ncnc32)C1,x,x,x,x,-22
CCc1ccc(NC(=O)c2noc3c2CCC3)cc1,64*,4,6,0.4,28
OCC1OC(n2cnc3c(SCc4ccccc4)ncnc32)C(O)C1O (stereo not drawn),x,x,x,x,55*
CCN1CCCC1CNC(=O)c1ccc2c(c1)NC(=O)/C(=C\c1ccc(C)cc1)S2 (stereo not drawn),x,x,-6,x,79*
SMILES,FLuc inhib CS,PPC-1+TRAIL kill,HSP90 refold inh,FLuc stim CS,TRAIL sens C8
COC(=O)c1ccc(N/C=C\C(=O)c2ccc3c(c2)OCO3)cc1,16,30,1,0.8,20
Cc1ccccc1CNC(=O)c1ccccc1C(=O)O,-1,0,16*,1,10
COc1ccc(CNC(=O)c2noc(C)c2[N+](=O)[O-])cc1,-9,-2,2,1.1,-9
CCCS(=O)(=O)NC(=O)C1(C)CCN(C(=O)c2ccc(C(F)(F)F)nc2C)C1 (stereo not drawn),x,x,x,x,-4
CC(=O)c1cccc(NC(=O)Nc2ccc(C(=O)N3CCCC3)cc2)c1,61*,20,-2,0.4,25
COCC(C)n1c(C)cc(C(=O)COC(=O)c2cc(=O)[nH]c3ccccc23)c1C (stereo not drawn),x,x,x,x,48
Cc1ccn2c(c1)nc(=S)n2C(=O)c1ccco1,94*,71*,-3,0.1,x
COc1cc(NC(=O)Cn2ncc(Cl)c(Cl)c2=O)c(C)cc1[N+](=O)[O-],-5,19,1,1.1,93*
CCC(=O)Nc1cccc(-c2ccc(N3CCN(C)CC3)nn2)c1,x,x,11,x,10
O=C1C=CC(=O)c2c(O)c(N3CCN(CCOCCO)CC3)c(Br)c(O)c21,x,x,x,x,90*
